# Source: PMC3228889 (International Journal of Cancer. Journal International du …, 2011)
# Where two headings read alike, the source gives them in different places.
# Columns and labels:
# [1] = tested on: MM1.S MM cells; assay: MTT viability of MM1.S cells; format: cell-based, human
# [2] = target: T1, STAT3 (Homo sapiens, UniProt P40763); assay: STAT3 nuclear localization, immunofluorescence staining; format: cell-based; settings: U266 cells
# [3] = target: Fyn (Homo sapiens, UniProt P06241); settings: read-out: IC50 kinase activity, Fyn; 10 concentrations, 100 μM highest
# [4] = tested on: ERK(1/2); assay: Western blot, ERK; format: cell-based, human
# How it was run: (§1)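 MM cells were treated with test compound (2.5, 5 or 10μM) or DMSO for 24 h, then lysed in cold RIPA buffer with protease inhibitors. Lysates were run on SDS-PAGE, transferred to PVDF and probed with antibodies to p-ERK1/2 (Thr202/Tyr204), p-Src (Tyr416), p-mTOR (Ser2448), or cleaved caspase-3 and cleaved PARP. Detection was by enhanced chemiluminescence, with GAPDH as loading control.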
# [5] = target: STAT2 (Homo sapiens, UniProt P52630); assay: Western blot, cytokine-induced STAT2 phosphorylation; format: cell-based; settings: MM.1S, IFN-α stimulated, 2 hours pre-treatment
# How it was run: (§2)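 MM.1S cells were serum-starved for 24 h, then pre-treated for 2 h with test compound (2.5–10 μM), a reference STAT3 inhibitor (2.5–20 μM) or DMSO. IFN-α (25ng/ml) was added for 30 min in the presence or absence of test compound. Western blots of RIPA lysates were probed for p-STAT1 (Tyr701) or p-STAT2 (Tyr690).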
# [6] = target: JNK1 (Homo sapiens, UniProt P45983); settings: read-out: IC50 kinase activity, JNK1; 10 concentrations, 100 μM highest
# [7] = target: CDK1/CyclinB (Homo sapiens, UniProt P06493); settings: read-out: IC50 kinase activity, CDK1/CyclinB; 10 concentrations, 100 μM highest
# [8] = target: T1, STAT3; assay: STAT3 DNA binding activity in nuclear extracts; format: cell-based; settings: 24 hours, U266 and ARH-77 MM cells
# [9] = tested on: STAT3 downstream target genes; assay: RT-PCR of STAT3 downstream target genes; format: cell-based, human; settings: U266 and ARH-77, 24-h
# [10] = 5 mg/kg daily intraperitoneal, vs vehicle-treated mice
# [11] = target: PAK1 (Homo sapiens, UniProt Q13153); settings: read-out: IC50 kinase activity, PAK1; 10 concentrations, 100 μM highest
# [12] = target: PDGFR-a (Homo sapiens, UniProt P16234); settings: read-out: IC50 kinase activity, PDGFR-a; 10 concentrations, 100 μM highest
# [13] = target: T1, STAT3; assay: Western blot, IL-6 and IFN-α induced STAT3 phosphorylation; format: cell-based; settings: MM.1S, 2 hours pre-treatment, 30 minutes stimulation
# [14] = tested on: Src; assay: Western blot, Src phosphorylation; format: cell-based, human; settings: U266 and ARH-77 MM cells
# How it was run: as §1
# [15] = target: PAK2 (Homo sapiens, UniProt Q13177); settings: read-out: IC50 kinase activity, PAK2; 10 concentrations, 100 μM highest
# [16] = target: IKKb (Homo sapiens, UniProt O14920); settings: read-out: IC50 kinase activity, IKKb; 10 concentrations, 100 μM highest
# [17] = target: STAT1 (Homo sapiens, UniProt P42224); assay: Western blot, cytokine-induced STAT1 phosphorylation; format: cell-based; settings: MM.1S, IFN-α stimulated, 2 hours pre-treatment
# How it was run: as §2
# [18] = target: LcK (Homo sapiens, UniProt P06239); settings: read-out: IC50 kinase activity, LcK; 10 concentrations, 100 μM highest
# [19] = target: FAK (Homo sapiens, UniProt Q05397); settings: read-out: IC50 kinase activity, FAK; 10 concentrations, 100 μM highest
# [20] = tested on: twenty one purified human protein kinases
# [21] = target: FGFR2 (Homo sapiens, UniProt P21802); settings: read-out: IC50 kinase activity, FGFR2; 10 concentrations, 100 μM highest
# [22] = target: BMX (Homo sapiens, UniProt P51813); settings: read-out: IC50 kinase activity, BMX; 10 concentrations, 100 μM highest
# [23] = tested on: U266 MM cells; assay: Annexin-V/PI flow cytometry apoptosis; format: cell-based, human; settings: 24 hours
# How it was run: (§3)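 Cells were treated with test compound or DMSO for 24 h, harvested, washed in cold PBS and resuspended in 1× binding buffer at 1 × 10^6 cells/ml. Annexin V-FITC and PI were added for 15 min at RT in the dark. Analysis was by flow cytometry within 1 h. Results come from at least 3 independent experiments, compared with DMSO by Mann-Whitney test.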
# [24] = target: T1, STAT3; assay: Western blot, constitutive STAT3 phosphorylation; format: cell-based
# How it was run: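 U266 and ARH-77 cells were treated with test compound or DMSO for 24 h. Primary CD138+ patient cells were isolated by positive magnetic selection (n=3 patients). Cells were lysed in cold RIPA buffer with protease inhibitors, run on SDS-PAGE and transferred to PVDF. Blots were probed for p-STAT3 (Tyr705) and total STAT3 and developed by chemiluminescence, with GAPDH as loading control.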
# [25] = target: Fgr (Homo sapiens, UniProt P09769); settings: read-out: IC50 kinase activity, Fgr; 10 concentrations, 100 μM highest
# [26] = target: PKC-a (Homo sapiens, UniProt P17252); settings: read-out: IC50 kinase activity, PKC-a; 10 concentrations, 100 μM highest
# [27] = target: PKC-d (Homo sapiens, UniProt Q05655); settings: read-out: IC50 kinase activity, PKC-d; 10 concentrations, 100 μM highest
# [28] = tested on: U266 cells; assay: Synergy of LLL12 and lenalidomide, combinational index; format: cell-based, human; settings: LLL12 combined with lenalidomide, U266, all combinations; CI < 1 = synergism
# [29] = target: CSK (Homo sapiens, UniProt P41240); settings: read-out: IC50 kinase activity, CSK; 10 concentrations, 100 μM highest
# [30] = tested on: ARH-77 MM cells; assay: Annexin-V/PI flow cytometry apoptosis; format: cell-based, human; settings: 24 hours
# How it was run: as §3
# [31] = tested on: mTOR; assay: Western blot, mTOR phosphorylation; format: cell-based, human; settings: U266 and ARH-77 MM cells
# How it was run: as §1
# [32] = tested on: normal human marrow [CD138(−)] cells; settings: 10μM, 24h, MTS
# [33] = target: ZAP-70 (Homo sapiens, UniProt P43403); settings: read-out: IC50 kinase activity, ZAP-70; 10 concentrations, 100 μM highest
# [34] = target: STAT4 (Homo sapiens, UniProt Q14765); assay: Western blot, IL-4 induced STAT4 phosphorylation; format: cell-based; settings: IM-9 human MM cells
# How it was run: (§4)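 IM-9 cells were serum-starved for 24 h, then left untreated or pre-treated for 2 h with test compound (2.5–10 μM), a reference STAT3 inhibitor (2.5–20 μM) or DMSO. IL-4 (25ng/ml) was added, and cells were harvested 30 min later. Blots of RIPA lysates were probed for p-STAT4 (Tyr693) or p-STAT6 (Tyr641).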
# [35] = target: JNK2 (Homo sapiens, UniProt P45984); settings: read-out: IC50 kinase activity, JNK2; 10 concentrations, 100 μM highest
# [36] = tested on: ARH-77 MM tumor cells; assay: Mouse xenograft model; format: in vivo, NOD/SCID mice; settings: 5 mg/kg daily intraperitoneal, vs DMSO
# [37] = tested on: U266 MM cells; assay: MTT cell viability assay; format: cell-based, human; settings: read-out: IC50 cell viability, U266, 72 hours
# [38] = target: AKT2 (Homo sapiens, UniProt P31751); settings: read-out: IC50 kinase activity, AKT2; 10 concentrations, 100 μM highest
# [39] = tested on: RPMI-8226; assay: Western blot, cleaved caspase-3 and PARP; format: cell-based, human; settings: IL-6 independent RPMI-8226, P-STAT3 too low to be detected
# How it was run: as §1
# [40] = tested on: normal human peripheral blood lymphocytes
# [41] = target: Lyn (Homo sapiens, UniProt P07948); settings: read-out: IC50 kinase activity, Lyn; 10 concentrations, 100 μM highest
# [42] = target: STAT6 (Homo sapiens, UniProt P42226); assay: Western blot, IL-4 induced STAT6 phosphorylation; format: cell-based; settings: IM-9 human MM cells
# How it was run: as §4
# [43] = tested on: ARH-77 MM cells; assay: MTT cell viability assay; format: cell-based, human; settings: read-out: IC50 cell viability, ARH-77, 72 hours
# [44] = target: BRK (Homo sapiens, UniProt Q13882); settings: read-out: IC50 kinase activity, BRK; 10 concentrations, 100 μM highest
# [45] = target: JAK3 (Homo sapiens, UniProt P52333); settings: read-out: IC50 kinase activity, JAK3; 10 concentrations, 100 μM highest
# T1 sequence (P40763 whole entry): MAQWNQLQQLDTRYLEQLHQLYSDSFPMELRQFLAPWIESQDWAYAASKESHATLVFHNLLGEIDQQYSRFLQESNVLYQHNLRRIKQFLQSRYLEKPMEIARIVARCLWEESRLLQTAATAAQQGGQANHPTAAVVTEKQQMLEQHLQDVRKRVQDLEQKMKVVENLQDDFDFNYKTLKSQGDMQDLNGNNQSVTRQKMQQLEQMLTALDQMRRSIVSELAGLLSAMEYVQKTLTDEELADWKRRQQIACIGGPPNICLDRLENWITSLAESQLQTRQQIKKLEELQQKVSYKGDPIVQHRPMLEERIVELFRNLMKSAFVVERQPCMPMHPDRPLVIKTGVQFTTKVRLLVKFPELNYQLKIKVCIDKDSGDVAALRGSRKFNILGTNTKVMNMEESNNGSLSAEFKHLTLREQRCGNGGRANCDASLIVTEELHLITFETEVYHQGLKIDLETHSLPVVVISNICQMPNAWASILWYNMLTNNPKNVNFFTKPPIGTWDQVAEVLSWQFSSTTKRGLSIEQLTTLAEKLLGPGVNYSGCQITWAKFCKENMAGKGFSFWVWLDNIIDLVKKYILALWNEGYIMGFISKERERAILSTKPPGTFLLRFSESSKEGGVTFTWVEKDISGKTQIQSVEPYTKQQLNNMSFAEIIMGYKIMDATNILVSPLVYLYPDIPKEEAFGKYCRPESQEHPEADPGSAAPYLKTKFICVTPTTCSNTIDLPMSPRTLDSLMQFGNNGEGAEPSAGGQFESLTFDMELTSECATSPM
# Chain of Lyn (P07948 whole entry): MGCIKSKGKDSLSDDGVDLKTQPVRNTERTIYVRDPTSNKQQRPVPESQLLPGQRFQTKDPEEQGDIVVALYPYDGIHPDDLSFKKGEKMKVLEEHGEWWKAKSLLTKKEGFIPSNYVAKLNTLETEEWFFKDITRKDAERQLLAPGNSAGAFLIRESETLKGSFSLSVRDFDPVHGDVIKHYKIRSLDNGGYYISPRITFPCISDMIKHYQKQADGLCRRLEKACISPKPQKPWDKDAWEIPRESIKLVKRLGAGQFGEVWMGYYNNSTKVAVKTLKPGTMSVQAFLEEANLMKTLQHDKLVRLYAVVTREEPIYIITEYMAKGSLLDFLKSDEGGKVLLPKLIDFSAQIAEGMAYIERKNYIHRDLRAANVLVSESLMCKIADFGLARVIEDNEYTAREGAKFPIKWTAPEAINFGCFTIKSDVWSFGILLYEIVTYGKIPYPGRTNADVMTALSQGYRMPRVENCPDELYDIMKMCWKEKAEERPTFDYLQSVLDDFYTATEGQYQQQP
# Chain of AKT2 (P31751 whole entry): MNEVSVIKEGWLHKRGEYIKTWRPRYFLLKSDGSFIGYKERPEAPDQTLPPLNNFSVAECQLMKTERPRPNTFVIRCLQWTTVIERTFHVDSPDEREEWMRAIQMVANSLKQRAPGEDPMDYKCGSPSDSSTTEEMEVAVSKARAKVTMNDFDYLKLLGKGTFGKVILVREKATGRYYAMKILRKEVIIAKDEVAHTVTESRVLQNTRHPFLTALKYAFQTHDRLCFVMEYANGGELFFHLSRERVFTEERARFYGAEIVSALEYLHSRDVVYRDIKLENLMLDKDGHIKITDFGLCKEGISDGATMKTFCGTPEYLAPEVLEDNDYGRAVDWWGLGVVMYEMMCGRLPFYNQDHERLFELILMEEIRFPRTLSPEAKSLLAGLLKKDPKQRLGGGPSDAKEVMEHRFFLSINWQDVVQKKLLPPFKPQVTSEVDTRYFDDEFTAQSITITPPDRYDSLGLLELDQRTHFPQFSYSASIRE
# Chain of CDK1/CyclinB (P06493 whole entry): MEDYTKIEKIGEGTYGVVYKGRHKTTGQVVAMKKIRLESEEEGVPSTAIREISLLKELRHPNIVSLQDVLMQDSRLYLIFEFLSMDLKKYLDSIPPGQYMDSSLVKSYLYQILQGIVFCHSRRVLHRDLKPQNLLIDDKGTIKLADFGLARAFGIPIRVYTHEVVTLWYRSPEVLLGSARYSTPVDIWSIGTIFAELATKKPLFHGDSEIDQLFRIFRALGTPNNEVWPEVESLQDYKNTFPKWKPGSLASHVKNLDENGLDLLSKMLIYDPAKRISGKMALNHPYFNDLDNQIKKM
# Chain of CDK1/CyclinB (P14635 whole entry partner): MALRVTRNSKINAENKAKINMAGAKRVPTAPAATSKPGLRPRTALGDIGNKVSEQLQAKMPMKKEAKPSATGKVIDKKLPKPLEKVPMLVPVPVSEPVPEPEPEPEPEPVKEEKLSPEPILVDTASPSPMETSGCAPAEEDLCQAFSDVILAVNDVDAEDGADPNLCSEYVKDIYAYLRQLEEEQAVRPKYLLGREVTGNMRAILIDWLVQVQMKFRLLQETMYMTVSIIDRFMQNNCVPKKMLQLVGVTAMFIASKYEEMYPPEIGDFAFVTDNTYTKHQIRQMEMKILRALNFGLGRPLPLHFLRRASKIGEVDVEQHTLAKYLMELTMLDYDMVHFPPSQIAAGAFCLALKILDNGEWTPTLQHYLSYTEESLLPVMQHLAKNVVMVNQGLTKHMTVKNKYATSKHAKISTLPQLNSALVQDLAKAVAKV
# Chain of JNK1 (P45983 whole entry): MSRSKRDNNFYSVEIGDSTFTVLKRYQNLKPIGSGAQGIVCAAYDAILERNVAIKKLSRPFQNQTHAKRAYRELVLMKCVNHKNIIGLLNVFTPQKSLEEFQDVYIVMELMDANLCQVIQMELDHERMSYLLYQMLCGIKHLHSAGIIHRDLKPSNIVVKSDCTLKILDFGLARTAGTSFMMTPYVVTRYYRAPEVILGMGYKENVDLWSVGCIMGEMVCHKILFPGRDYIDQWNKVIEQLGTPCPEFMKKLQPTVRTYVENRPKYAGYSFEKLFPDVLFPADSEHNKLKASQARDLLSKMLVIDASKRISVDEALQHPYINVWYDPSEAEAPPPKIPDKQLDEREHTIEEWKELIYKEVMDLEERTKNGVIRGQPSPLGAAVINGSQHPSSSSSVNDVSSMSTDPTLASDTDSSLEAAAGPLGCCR
# Chain of PDGFR-a (P16234 24-1089): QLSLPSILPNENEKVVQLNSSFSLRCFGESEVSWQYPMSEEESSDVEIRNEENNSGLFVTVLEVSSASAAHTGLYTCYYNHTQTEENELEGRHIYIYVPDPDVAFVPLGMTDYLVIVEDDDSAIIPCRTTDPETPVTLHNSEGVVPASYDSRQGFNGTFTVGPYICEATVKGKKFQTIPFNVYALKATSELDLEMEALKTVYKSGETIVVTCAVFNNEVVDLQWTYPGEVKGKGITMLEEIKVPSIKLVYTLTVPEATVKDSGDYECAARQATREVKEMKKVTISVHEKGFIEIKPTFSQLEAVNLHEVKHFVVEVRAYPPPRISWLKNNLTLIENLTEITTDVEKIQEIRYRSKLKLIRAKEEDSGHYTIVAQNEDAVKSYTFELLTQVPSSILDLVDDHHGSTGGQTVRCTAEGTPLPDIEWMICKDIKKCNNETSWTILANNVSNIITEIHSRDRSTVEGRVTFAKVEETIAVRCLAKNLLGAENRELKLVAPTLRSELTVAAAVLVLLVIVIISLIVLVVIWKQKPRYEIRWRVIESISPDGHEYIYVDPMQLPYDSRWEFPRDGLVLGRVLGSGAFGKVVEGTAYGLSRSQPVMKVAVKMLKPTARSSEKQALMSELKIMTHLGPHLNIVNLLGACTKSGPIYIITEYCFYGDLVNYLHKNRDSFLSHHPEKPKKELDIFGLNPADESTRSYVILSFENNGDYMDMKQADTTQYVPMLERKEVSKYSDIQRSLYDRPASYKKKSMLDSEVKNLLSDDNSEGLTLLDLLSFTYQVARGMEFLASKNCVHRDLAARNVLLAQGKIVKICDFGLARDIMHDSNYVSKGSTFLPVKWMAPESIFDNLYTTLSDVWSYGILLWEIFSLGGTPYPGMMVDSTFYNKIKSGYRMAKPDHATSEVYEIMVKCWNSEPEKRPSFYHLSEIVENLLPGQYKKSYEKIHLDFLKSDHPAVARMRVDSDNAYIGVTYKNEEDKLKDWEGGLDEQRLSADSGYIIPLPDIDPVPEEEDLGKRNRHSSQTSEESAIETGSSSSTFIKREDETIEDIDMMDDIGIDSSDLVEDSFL
# Chain of JNK2 (P45984 whole entry): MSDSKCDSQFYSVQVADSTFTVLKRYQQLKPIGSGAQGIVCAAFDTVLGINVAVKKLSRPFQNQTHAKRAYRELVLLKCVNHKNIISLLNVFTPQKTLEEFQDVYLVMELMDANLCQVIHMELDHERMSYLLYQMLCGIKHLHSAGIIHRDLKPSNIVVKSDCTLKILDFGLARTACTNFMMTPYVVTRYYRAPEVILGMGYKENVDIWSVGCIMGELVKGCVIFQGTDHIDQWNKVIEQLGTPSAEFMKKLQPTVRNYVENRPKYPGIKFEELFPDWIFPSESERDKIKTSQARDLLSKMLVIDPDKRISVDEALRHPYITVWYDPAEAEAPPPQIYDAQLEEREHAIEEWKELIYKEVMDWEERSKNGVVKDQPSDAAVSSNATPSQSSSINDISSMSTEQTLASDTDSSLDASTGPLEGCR
# Chain of PAK2 (Q13177 whole entry): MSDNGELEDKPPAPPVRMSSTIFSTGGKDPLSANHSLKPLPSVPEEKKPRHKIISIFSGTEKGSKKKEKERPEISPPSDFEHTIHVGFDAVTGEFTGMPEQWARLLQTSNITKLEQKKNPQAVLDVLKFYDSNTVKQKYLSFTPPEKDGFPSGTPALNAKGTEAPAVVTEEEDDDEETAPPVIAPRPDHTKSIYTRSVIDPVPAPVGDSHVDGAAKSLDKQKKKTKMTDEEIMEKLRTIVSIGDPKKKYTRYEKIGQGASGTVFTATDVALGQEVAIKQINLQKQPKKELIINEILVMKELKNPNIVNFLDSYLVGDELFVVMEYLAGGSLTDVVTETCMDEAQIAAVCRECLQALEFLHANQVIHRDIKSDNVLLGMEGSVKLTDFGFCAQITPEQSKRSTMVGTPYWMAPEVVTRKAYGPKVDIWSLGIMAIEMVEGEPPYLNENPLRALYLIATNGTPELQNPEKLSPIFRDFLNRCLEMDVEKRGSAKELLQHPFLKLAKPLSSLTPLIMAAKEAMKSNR
compound,measurement,setting,value
"Nc1cccc2c1CN(C1CCC(=O)NC1=O)C2=O (stereo not shown) [lenalidomide, Lenalidomide, reference compound]",cell viability,[1]; lenalidomide alone,dose-dependent reduction of cell viability
NS(=O)(=O)c1cccc2c1C(=O)c1cccc(O)c1C2=O [LLL12],STAT3 nuclear localization,[2],most STAT3 was retained in cytoplasm and absent in nuclei
same,IC50,[3],> 100 µM
same,phosphorylation of ERK(1/2),"[4]; ARH-77 MM cells, 5μM",slightly reduced
same,phosphorylation of ERK(1/2),[4]; U266 MM cells,even increased
same,STAT2 phosphorylation,[5],but not STAT1 or STAT2
same,IL-6 increased cell proliferation/viability,"[1]; IL-6 for 48 hours, MTT",blocked
same,IC50,[6],> 100 µM
same,IC50,[7],> 100 µM
same,reduction of STAT3 DNA binding activity,[8]; 2.5μM,30–33%
same,reduction of STAT3 DNA binding activity,[8]; 5μM,58–69%
same,"transcription of cyclin D1, survivin, Bcl-2, Bcl-XL, DNMT1",[9],inhibition of the transcription of all five
same,bodyweights of treated mice,[10],not reduced
same,IC50,[11],> 100 µM
same,IC50,[12],> 100 µM
same,IL-6 and IFN-α induced STAT3 phosphorylation,[13],prevented phosphorylation of STAT3
same,phosphorylation of Src,[14],not reduced significantly
same,IC50,[15],> 100 µM
same,IC50,[16],> 100 µM
same,STAT1 phosphorylation,[17],but not STAT1 or STAT2
same,IC50,[18],> 100 µM
same,IC50,[19],> 100 µM
same,IC50,"[20]; read-out: IC50, kinases which contain an SH2 domain, BMX, BRK, CSK, Fgr, Fyn, JAK3, LcK, Lyn, ZAP-70, 57.19 μM to > 100 μM",≥ 57.2 µM
same,IC50,"[20]; read-out: IC50, other protein kinases, AKT2, CDK1/cyclin B, FAK, FGFR2, IKKβ, JNK1, JNK2, PAK1, PAK2, PDGFR-α, PKC-α, PKC-δ, 91.76 μM to > 100 μM",≥ 91.8 µM
same,IC50,[21],> 100 µM
same,IC50,[22],> 100 µM
same,Apoptosis (Annexin V/PI),"[23]; U266, 2.5μM",38.2%
same,Apoptosis (Annexin V/PI),"[23]; U266, 5μM",53.3%
same,STAT3 phosphorylation at Tyr 705,"[24]; U266 and ARH-77, 2.5μM or 5μM, 24 hours",inhibited STAT3 phosphorylation
same,STAT3 phosphorylation,[24]; primary human MM cells from three patients,inhibited STAT3 phosphorylation
same,IC50,[25],57.2 µM
same,IC50,[26],> 100 µM
same,IC50,[27],> 100 µM
same,Combinational Index (CI),[28],less than 1
same,IC50,[29],73.9 µM
same,Apoptosis (Annexin V/PI),"[30]; ARH-77, 2.5μM",70.8%
same,Apoptosis (Annexin V/PI),"[30]; ARH-77, 5μM",73.5%
same,phosphorylation of mTOR,[31],not reduced significantly
same,effect on normal cells,[32],little effects
same,IC50,[33],> 100 µM
same,STAT4 phosphorylation by IL-4,[34],did not prevent phosphorylation
same,IC50,[35],> 100 µM
same,STAT3 phosphorylation in tumors,[36]; Western blot,inhibited STAT3 phosphorylation
same,tumor volume,[36]; p < 0.05,significantly suppressed
same,tumor weight,[36]; p < 0.05,significantly suppressed
same,IC50,[37],0.49 µM
same,IC50,[38],91.8 µM
same,cleaved caspase-3 and cleaved PARP,[39],did not induce
same,effect on normal cells,[40],little effects
same,IC50,[41],> 100 µM
same,STAT6 phosphorylation by IL-4,[42],did not prevent phosphorylation
same,IC50,[43],1.96 µM
same,IC50,[44],> 100 µM
same,IC50,[45],89.7 µM
"O=[N+]([O-])c1ccc2c(c1)S(=O)(=O)C=C2 [Stattic, reference compound]",IL-6 and IFN-α induced STAT3 phosphorylation,[13],much less potent than LLL12
